In the M2OR odorant receptor database:

Assays:
Conditions in all cases: stereoisomer not certain
[1] = molecular target: T1, Or1m1 (Mus musculus) (UniProt Q8VFM9)
T1 sequence (whole entry): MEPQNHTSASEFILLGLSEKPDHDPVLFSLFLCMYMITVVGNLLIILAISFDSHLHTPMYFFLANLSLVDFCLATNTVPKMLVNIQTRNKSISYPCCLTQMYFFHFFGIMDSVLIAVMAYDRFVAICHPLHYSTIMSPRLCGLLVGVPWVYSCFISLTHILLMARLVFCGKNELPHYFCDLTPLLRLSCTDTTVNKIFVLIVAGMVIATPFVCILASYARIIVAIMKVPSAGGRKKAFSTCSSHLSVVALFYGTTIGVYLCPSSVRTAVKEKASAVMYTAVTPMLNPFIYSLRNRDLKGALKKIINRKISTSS
How it was run: (§1)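 Assay methods differ from source to source, frequently being transient luciferase assays in mammalian cell lines. For each receptor–molecule pair, the label responsive (active) applies when the original authors judged the measured signal statistically different from baseline, and non-responsive (inactive) applies otherwise.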

[2] = molecular target: T2, Or2c1 (Mus musculus) (UniProt P23275)
T2 sequence (whole entry): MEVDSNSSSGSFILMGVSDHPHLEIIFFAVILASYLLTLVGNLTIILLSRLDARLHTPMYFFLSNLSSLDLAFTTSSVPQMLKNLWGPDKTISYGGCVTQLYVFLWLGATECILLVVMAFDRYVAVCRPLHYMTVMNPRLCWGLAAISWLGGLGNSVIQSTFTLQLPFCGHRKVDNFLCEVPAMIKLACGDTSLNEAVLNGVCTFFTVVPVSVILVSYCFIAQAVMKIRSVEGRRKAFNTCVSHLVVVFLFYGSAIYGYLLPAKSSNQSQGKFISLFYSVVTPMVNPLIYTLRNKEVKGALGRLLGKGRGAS
How it was run: as §1

[3] = molecular target: T3, Or5ar1 (Mus musculus) (UniProt Q8VGS3)
T3 sequence (whole entry): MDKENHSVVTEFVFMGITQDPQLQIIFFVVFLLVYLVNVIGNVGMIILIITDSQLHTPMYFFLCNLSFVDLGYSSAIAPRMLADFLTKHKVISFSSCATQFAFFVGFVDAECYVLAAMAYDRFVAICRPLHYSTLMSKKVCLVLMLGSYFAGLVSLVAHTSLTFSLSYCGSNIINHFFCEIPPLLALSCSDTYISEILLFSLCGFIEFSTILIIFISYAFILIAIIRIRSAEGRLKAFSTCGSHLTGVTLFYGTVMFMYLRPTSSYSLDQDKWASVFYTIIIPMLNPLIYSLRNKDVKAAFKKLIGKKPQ
How it was run: as §1

[4] = molecular target: T4, Or5p80 (Mus musculus) (UniProt Q8VG42)
T4 sequence (whole entry): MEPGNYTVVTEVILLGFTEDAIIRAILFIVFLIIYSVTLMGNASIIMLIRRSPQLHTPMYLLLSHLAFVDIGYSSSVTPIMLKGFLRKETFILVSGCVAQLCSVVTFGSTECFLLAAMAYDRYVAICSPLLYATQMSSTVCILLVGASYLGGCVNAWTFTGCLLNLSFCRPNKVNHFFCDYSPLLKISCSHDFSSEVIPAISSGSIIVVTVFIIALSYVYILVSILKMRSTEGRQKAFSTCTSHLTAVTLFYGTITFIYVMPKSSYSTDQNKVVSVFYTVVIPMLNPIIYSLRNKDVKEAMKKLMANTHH
How it was run: as §1

[5] = molecular target: T5, Or7a40 (Mus musculus) (UniProt Q9JHB2)
T5 sequence (whole entry): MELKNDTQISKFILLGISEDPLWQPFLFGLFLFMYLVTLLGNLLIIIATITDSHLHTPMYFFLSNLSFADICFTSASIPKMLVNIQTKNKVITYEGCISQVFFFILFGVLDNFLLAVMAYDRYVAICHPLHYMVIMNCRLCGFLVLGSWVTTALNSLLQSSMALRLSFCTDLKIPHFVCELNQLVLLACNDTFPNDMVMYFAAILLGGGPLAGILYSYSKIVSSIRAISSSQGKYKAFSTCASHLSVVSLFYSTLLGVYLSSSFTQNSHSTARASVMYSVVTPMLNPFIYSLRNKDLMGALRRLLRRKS
How it was run: as §1

[6] = molecular target: T6, UniProt A2ATE5
T6 sequence (whole entry): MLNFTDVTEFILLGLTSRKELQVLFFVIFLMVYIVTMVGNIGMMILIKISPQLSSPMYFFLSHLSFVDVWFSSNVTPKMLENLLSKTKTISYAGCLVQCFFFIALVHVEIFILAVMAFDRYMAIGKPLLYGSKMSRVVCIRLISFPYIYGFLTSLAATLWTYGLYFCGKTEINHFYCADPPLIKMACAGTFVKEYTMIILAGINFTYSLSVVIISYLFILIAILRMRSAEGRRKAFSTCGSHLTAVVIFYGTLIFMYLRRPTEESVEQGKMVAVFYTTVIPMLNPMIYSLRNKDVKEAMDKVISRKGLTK
How it was run: as §1

[7] = molecular target: T7, UniProt A2AVB0
T7 sequence (whole entry): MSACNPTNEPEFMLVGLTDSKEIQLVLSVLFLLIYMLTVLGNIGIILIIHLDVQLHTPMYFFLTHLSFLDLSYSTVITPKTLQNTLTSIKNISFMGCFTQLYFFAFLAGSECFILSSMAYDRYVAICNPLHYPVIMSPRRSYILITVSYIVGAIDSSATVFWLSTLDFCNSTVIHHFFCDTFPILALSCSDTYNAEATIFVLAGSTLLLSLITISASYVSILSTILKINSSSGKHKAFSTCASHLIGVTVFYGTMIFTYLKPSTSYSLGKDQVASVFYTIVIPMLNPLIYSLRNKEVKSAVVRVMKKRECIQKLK
How it was run: as §1

[8] = molecular target: T8, UniProt A2AVB5
T8 sequence (whole entry): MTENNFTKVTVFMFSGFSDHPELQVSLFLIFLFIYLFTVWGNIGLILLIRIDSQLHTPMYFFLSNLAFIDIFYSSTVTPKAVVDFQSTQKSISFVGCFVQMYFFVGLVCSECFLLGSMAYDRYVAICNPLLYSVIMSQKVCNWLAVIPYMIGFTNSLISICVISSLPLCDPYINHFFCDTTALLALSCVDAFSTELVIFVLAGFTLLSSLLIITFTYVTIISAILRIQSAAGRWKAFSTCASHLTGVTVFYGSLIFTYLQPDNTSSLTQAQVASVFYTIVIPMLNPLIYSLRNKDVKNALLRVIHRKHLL
How it was run: as §1

[9] = molecular target: T9, UniProt B2RVX8
T9 sequence (whole entry): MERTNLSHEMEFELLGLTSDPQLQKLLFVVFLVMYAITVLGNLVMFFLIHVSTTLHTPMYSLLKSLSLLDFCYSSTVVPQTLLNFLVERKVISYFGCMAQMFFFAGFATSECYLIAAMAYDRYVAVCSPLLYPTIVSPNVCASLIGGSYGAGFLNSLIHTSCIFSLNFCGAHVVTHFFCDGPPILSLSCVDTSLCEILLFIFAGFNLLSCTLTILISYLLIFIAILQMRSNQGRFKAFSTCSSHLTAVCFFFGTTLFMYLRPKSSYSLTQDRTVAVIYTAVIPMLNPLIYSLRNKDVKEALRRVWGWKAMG
How it was run: as §1

[10] = molecular target: T10, UniProt E9PVX1
T10 sequence (whole entry): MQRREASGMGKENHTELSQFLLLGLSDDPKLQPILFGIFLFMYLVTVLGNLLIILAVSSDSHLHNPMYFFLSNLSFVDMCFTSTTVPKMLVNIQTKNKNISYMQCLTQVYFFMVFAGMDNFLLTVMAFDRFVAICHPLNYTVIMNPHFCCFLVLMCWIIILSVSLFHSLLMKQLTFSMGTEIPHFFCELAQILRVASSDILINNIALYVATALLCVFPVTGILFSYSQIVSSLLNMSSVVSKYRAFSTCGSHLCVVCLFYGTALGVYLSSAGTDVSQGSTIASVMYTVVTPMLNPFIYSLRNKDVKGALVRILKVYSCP
How it was run: as §1

[11] = molecular target: T11, UniProt E9PZ66
T11 sequence (whole entry): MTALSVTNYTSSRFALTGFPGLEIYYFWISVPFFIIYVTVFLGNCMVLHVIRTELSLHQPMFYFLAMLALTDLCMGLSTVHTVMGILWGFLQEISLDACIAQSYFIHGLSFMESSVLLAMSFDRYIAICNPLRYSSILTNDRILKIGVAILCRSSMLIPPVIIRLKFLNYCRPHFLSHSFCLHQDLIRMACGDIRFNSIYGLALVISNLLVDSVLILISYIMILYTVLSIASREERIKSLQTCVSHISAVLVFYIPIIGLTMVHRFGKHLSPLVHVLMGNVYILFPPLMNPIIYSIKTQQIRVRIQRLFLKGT
How it was run: as §1

[12] = molecular target: T12, UniProt E9Q4X7
T12 sequence (whole entry): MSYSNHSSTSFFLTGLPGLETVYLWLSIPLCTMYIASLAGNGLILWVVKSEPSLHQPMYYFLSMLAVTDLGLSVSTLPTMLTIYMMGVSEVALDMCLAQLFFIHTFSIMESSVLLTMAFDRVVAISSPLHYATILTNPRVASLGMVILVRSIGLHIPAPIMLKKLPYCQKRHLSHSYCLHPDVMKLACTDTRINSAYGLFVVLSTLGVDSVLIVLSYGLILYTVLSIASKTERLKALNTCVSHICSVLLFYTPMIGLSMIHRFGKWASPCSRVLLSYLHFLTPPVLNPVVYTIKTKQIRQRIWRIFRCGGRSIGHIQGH
How it was run: as §1

[13] = molecular target: T13, UniProt E9Q546
T13 sequence (whole entry): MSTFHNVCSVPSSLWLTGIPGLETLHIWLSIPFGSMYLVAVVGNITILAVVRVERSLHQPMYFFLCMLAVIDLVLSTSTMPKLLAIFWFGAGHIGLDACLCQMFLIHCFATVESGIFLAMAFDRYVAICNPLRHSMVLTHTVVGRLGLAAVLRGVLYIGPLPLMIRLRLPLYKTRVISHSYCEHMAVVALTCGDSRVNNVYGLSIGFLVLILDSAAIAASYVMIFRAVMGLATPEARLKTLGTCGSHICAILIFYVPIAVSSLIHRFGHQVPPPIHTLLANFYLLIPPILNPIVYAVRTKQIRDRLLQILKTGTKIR
How it was run: as §1

[14] = molecular target: T14, UniProt E9Q6Z7
T14 sequence (whole entry): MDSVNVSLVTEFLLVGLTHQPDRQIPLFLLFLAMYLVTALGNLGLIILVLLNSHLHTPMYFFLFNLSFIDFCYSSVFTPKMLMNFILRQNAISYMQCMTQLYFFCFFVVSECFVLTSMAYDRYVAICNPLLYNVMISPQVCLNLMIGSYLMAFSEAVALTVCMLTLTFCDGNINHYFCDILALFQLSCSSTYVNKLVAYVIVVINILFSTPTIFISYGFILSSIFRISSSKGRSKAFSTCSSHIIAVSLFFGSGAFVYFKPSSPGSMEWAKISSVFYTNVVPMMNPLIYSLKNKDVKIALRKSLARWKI
How it was run: as §1

[15] = molecular target: T15, UniProt K7N609
T15 sequence (whole entry): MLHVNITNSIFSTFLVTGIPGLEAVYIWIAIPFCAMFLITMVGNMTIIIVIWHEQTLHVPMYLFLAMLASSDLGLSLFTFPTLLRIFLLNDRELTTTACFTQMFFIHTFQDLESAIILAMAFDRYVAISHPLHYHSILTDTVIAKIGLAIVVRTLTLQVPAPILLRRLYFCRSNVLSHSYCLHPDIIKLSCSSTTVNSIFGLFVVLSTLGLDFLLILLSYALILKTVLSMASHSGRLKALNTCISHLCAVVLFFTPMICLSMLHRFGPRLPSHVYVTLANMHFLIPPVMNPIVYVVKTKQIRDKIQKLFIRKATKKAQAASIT
How it was run: as §1

[16] = molecular target: T16, UniProt L7MU75
T16 sequence (whole entry): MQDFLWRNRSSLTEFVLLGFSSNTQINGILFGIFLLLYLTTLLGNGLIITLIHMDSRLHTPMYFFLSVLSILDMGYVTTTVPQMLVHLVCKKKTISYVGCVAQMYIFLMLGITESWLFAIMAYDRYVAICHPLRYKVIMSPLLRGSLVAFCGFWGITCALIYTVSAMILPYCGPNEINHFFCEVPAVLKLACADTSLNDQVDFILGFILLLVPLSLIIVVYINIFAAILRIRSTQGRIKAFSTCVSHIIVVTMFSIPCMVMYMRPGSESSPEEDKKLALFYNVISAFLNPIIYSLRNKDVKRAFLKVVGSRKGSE
How it was run: as §1

[17] = molecular target: Or5an6 (Mus musculus) (UniProt Q8VFV4)
Or5an6 (Mus musculus), sequence (Q8VFV4 whole entry): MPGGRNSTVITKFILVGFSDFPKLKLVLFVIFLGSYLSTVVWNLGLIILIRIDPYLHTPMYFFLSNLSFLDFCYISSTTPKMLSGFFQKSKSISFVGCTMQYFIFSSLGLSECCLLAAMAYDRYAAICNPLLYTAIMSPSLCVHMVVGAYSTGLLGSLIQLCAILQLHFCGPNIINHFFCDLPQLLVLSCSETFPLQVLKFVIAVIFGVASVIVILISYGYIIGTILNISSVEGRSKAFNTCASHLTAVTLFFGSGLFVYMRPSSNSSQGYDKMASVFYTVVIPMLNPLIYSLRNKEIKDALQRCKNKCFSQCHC
How it was run: as §1

[18] = molecular target: T17, UniProt E9Q9Z6
T17 sequence (whole entry): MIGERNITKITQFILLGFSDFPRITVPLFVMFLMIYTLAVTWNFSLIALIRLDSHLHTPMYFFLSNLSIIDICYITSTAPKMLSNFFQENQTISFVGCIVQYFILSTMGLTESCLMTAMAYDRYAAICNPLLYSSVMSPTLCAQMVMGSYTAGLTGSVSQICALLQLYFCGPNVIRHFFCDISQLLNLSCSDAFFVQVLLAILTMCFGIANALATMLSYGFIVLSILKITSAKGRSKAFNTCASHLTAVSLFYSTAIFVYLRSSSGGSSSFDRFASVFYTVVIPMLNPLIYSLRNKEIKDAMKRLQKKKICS
How it was run: as §1

[19] = molecular target: Or5p57 (Mus musculus) (UniProt Q8VEZ0)
Or5p57 (Mus musculus), sequence (Q8VEZ0 whole entry): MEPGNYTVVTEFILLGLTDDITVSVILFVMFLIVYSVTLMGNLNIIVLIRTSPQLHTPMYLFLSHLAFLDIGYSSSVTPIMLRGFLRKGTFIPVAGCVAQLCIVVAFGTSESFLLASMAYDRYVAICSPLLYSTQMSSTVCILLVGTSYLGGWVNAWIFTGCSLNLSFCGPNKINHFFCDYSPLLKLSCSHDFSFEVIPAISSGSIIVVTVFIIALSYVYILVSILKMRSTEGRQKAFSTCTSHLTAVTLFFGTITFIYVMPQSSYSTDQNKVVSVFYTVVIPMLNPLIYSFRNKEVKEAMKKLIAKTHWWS
How it was run: as §1

[20] = molecular target: UniProt E9PXN3
UniProt E9PXN3, sequence (E9PXN3 as listed by the source): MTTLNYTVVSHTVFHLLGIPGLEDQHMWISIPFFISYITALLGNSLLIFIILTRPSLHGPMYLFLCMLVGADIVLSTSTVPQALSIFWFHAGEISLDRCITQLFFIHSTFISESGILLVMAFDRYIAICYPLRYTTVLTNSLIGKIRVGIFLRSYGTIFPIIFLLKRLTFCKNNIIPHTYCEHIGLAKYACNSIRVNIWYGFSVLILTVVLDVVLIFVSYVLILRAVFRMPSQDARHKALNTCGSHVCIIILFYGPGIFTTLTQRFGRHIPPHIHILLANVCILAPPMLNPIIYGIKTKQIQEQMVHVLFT
How it was run: as §1

Measured: odorant receptor agonist call

C=CCOC(=O)Cc1ccccc1
active: [2]
not listed: [17] | [18] | [19] | [20]
inactive: all other assays above

CSSC
inactive: [1] | [3] | [6] | [7] | [10] | [11] | [12] | [13] | [14] | [16]

CC(=O)c1cc(C(C)(C)C)cc2c1CCC2(C)C
inactive: [18]
active: [17]

CCC1CCC(=O)O1 (stereo not given)
inactive: [2] | [3] | [4] | [5] | [8] | [9] | [13] | [15] | [16]

Oc1ccccc1Br
inactive: [1] | [3] | [6] | [7] | [10] | [11] | [12] | [13] | [14] | [16]

CC(=O)c1cc2c(cc1C)C(C)(C)C(C)CC2(C)C (stereo not given)
active: [18]

O=C(O)CCCCCCCBr
inactive: [19] | [20]
